Experiments:
[1] = biological target: T1, Prostaglandin G/H synthase 2 (Homo sapiens) (UniProt P35354); assay: Inhibition of cycloxygenase-2 (unknown origin) at 10 uM relative to control
T1 sequence (whole entry): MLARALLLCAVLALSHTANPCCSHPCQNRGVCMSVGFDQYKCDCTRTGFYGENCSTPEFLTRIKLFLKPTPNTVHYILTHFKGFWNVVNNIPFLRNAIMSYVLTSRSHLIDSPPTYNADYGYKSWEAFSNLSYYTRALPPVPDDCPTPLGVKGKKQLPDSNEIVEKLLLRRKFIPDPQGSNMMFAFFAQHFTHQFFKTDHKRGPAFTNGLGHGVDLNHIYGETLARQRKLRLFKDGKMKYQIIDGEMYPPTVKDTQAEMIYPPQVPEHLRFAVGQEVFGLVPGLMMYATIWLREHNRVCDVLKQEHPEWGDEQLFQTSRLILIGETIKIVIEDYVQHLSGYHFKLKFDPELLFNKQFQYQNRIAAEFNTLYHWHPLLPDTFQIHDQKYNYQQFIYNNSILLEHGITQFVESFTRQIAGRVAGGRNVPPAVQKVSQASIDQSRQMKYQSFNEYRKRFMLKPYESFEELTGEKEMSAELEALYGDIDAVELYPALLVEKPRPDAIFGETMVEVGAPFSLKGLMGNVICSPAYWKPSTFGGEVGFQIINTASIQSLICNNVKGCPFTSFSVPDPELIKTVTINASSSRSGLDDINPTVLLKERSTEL

[2] = Fraction unbound in human plasma by equilibrium dialysis method; assay type: ADME, cell-free
Summary of the method: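 Unbound fraction in human plasma determined by equilibrium dialysis, in duplicate.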

Cytochrome P450 2C9 = Cytochrome P450 2C9 (Homo sapiens, UniProt P11712); assay: Inhibition of CYP2C9 in human liver microsomes using dichlofenac as substrate preincubated for 10 mins followed by NADPH addition measured after 6 mins; assay type: ADME
Chain of Cytochrome P450 2C9 (P11712 whole entry): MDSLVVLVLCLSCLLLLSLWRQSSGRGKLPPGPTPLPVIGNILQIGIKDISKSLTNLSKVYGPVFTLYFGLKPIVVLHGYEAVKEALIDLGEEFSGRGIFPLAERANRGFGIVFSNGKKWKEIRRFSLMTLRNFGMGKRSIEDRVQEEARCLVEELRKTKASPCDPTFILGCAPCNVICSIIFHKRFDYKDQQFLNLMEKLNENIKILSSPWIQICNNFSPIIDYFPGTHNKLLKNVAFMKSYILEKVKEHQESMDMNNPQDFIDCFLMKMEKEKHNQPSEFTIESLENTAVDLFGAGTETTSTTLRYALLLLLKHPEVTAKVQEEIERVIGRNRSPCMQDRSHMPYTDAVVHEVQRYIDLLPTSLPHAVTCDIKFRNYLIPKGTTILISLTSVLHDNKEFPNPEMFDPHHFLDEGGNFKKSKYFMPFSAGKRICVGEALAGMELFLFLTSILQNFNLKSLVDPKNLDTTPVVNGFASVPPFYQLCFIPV
Summary of the method: (§1)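 Human liver microsomes (0.05 mg/mL protein) with cocktail substrates: 4 µM diclofenac (2C9), 3 µM dextromethorphan (2D6), 2.5 µM midazolam (3A4). Compound in 0.1 M potassium phosphate pH 7.4 preincubated 10 min at 37 °C; NADPH added, reaction 6 min at 37 °C.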

Cynomolgus monkey = assay: Clearance in cynomolgus monkey at 1 mg/kg, iv and 10 mg/kg, po relative to hepatic blood flow; assay type: ADME, organism-based, Macaca fascicularis, Liver; details: in vivo
Summary of the method: (§2)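 iv 1 mg/kg in 70 % PEG; po 10 mg/kg as suspension in 0.5 % methyl cellulose/0.015 % Tween. Blood sampled at 11 timepoints (0, 5, 15, 30 min, 1, 2, 4, 6, 8, 12, 24 h) per dose; mean of n = 3. Clearance expressed as percent of hepatic blood flow.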

[3] = biological target: T2, Arachidonate 5-lipoxygenase-activating protein (Mus musculus, UniProt P30355); assay: Inhibition of FLAP in calcimycin-stimulated mouse whole blood assessed as inhibition of LTB4 synthesis preincubated for 15 mins followed by calcimycin stimulation measured after 30 mins
T2 sequence (P30355 whole entry): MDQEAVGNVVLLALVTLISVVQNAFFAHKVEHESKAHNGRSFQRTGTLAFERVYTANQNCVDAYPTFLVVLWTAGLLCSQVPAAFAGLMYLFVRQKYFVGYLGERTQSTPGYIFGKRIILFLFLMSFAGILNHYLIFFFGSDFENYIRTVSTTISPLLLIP
Summary of the method: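 Mouse whole blood run by the same protocol as the human whole blood LTB4 assay (compound 15 min at 37 °C, 100 µM final calcimycin 30 min, HTRF LTB4 read-out). Geometric mean (n ≥ 3) of duplicate 8-point curves.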

[4] = Mean residence time in dog at 1 mg/kg, iv; assay type: ADME, organism-based, Canis lupus familiaris; design: dose 1 mg/kg, route intravenous; details: in vivo; summary of the method: as §2
[5] = Volume of distribution at steady state in rat at 1 mg/kg, iv and 10 mg/kg, po; assay type: ADME, organism-based; details: in vivo, read-out: Vdss; summary of the method: as §2
Mus musculus [6] = assay: In vivo inhibition of FLAP in C57BL/6 mouse assessed as LTB4 production in calcimycin-stimulated whole blood at 100 mg/kg, po after 2 hrs by ELISA (reference value: 100 +/- 13.3%); assay type: functional; design: scale not given: the % may be the effect or the level left
Cytochrome P450 3A4 = Cytochrome P450 3A4 (Homo sapiens, UniProt P08684); assay: Time-dependent inhibition of CYP3A4 in human liver microsomes using midazolam as substrate up to 100 uM by LC/MS/MS analysis; assay type: ADME
Chain of Cytochrome P450 3A4 (P08684 whole entry): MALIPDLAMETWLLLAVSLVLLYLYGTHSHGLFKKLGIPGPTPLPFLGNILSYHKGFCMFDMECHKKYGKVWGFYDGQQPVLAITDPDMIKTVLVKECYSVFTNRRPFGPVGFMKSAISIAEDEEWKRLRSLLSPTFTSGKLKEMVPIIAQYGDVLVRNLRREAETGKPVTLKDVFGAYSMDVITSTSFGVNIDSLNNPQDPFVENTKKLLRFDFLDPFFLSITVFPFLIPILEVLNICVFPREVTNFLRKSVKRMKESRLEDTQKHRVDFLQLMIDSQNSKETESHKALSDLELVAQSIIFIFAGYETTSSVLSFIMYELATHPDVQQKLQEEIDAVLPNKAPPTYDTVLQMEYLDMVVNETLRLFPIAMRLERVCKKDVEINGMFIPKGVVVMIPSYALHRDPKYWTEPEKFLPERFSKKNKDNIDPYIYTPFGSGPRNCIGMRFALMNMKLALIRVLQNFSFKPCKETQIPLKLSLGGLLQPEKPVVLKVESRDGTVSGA
Summary of the method: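 Primary incubation: 0.1 mg/ml human liver microsomes, 100 mM phosphate pH 7.4, 1 mM NADPH, 37 °C, compound 0 to 100 µM (7 concentrations). Aliquots taken at 0, 1, 3, 5, 15, 30 min into secondary incubation with 15 µM midazolam and 1 mM NADPH, quenched after 8 min; 1'-hydroxymidazolam measured by LC/MS/MS against a d4 internal standard.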

[7] = Plasma concentration in C57BL/6 mouse at 3 mg/kg, po after 2 hrs; assay type: ADME, organism-based; design: dose 3 mg/kg, route oral
Mus musculus [8] = assay: In vivo inhibition of FLAP in C57BL/6 mouse assessed as LTB4 production in calcimycin-stimulated whole blood at 30 mg/kg, po after 2 hrs by ELISA (reference value: 100 +/- 13.3%); assay type: functional; design: scale not given: the % may be the effect or the level left
[9] = Plasma concentration in C57BL/6 mouse at 100 mg/kg, po after 2 hrs; assay type: ADME, organism-based; design: dose 100 mg/kg, route oral
[10] = Oral bioavailability in dog at 10 mg/kg; assay type: ADME, organism-based, Canis lupus familiaris; details: in vivo; summary of the method: as §2
[11] = Permeability across apical to basolateral side in human Caco2 cells measured up to 2 hrs by LC/MS/MS analysis; assay type: ADME, cell-based; details: Caco-2, read-out: permeability
Summary of the method: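 Caco-2 cells seeded at 1-2 x 10^5 cells/cm2 on 0.4 µm PET filter inserts, cultured 10 to 25 days. Compound in HTP-4 buffer applied to apical donor side; donor sampled at start and end, receiver sampled over up to 2 h; quantified by LC/MS/MS. Duplicate 6-timepoint (0 to 2 h).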

[12] = Metabolic stability in human liver microsomes at 1 uM preincubated for 10 mins followed by NADPH addition measured over 60 mins by LC/MS analysis relative to hepatic blood flow; assay type: ADME; details: read-out: Stability
Summary of the method: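 Human liver microsomes (1 mg/mL protein) with test compound at 1 µM, preincubated 10 min at 37 °C before adding NADPH. Remaining compound followed over a 0–60 min time course, as duplicate 8-timepoint curves. The slope of ln(% remaining) against time gives clearance, expressed as percent of hepatic blood flow.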

[13] = Plasma concentration in C57BL/6 mouse at 10 mg/kg, po after 2 hrs; assay type: ADME, organism-based; design: dose 10 mg/kg, route oral
Cytochrome P450 2D6 = Cytochrome P450 2D6 (Homo sapiens, UniProt P10635); assay: Inhibition of CYP2D6 in human liver microsomes using dextromethorphan as substrate preincubated for 10 mins followed by NADPH addition measured after 6 mins; assay type: ADME; summary of the method: as §1
Chain of Cytochrome P450 2D6 (P10635 whole entry): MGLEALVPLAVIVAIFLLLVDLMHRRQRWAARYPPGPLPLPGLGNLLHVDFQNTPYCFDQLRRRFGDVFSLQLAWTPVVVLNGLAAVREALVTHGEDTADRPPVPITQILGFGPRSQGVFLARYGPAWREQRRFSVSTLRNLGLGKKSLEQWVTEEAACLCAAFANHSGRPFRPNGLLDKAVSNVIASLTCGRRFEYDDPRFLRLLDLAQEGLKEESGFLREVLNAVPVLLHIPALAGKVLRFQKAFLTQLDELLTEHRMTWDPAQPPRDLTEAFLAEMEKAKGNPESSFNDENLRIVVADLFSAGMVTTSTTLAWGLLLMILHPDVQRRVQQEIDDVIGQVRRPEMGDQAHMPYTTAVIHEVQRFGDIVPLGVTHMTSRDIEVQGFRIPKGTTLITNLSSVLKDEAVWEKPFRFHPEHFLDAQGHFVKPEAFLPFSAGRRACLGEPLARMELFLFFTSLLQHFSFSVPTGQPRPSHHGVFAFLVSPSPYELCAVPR

hERG (KCNH2) = hERG (KCNH2) (Homo sapiens, UniProt Q12809); assay: Inhibition of human ERG expressed in HEK293 cells assessed as change in tail current at 11 uM by manual patch clamp assay relative to control; assay type: cell-based; details: HEK293 cells that express hERG
Chain of hERG (KCNH2) (Q12809 whole entry, the tested form may be a part): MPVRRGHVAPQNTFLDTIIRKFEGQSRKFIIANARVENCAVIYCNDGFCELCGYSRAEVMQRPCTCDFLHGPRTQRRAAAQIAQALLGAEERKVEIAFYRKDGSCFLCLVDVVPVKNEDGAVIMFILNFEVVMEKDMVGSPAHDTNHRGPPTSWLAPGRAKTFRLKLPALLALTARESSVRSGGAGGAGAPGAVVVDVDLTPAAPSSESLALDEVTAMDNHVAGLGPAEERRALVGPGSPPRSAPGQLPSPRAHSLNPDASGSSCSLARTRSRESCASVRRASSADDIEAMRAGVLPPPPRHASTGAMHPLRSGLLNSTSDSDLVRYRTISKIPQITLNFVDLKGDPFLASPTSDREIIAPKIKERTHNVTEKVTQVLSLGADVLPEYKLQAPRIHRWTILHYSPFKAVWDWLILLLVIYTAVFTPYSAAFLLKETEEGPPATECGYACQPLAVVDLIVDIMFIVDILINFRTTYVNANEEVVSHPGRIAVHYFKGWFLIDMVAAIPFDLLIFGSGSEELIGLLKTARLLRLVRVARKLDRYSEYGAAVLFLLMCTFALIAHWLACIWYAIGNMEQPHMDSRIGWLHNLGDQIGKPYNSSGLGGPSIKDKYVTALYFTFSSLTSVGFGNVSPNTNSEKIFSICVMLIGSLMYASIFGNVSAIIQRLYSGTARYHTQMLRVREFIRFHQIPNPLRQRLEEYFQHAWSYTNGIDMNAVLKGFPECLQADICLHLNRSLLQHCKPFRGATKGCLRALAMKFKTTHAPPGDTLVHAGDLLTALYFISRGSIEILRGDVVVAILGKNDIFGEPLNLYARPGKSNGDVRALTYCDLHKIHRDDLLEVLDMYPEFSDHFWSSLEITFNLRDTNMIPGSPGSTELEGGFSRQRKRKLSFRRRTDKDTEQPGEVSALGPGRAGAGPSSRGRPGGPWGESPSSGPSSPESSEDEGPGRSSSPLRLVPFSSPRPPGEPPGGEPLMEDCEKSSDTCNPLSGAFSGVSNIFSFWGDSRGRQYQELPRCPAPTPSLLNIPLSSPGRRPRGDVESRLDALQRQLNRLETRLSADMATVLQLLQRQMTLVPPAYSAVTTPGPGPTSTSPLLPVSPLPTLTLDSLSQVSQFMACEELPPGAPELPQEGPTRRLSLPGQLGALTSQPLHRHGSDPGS
Summary of the method: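 Whole-cell manual patch clamp on HEK293 cells stably expressing human ERG, at room temperature (20-22 °C) in a perfusion chamber. Change in hERG tail current amplitude during the hyperpolarizing step measured with escalating compound concentrations.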

[14] = Mean residence time in rat at 1 mg/kg, iv; assay type: ADME, organism-based; design: dose 1 mg/kg, route intravenous; details: in vivo; summary of the method: as §2

CN(C)C(=O)Cn1cc(-c2nc([C@@](C)(c3ccc(-c4cnc(N)nc4)cc3)C3CC3)no2)cn1 [BI 665915]
inhibition [1]: < 50% | fraction unbound [2]: 0.047 | IC50 (Cytochrome P450 2C9): > 30 µM | CL (Cynomolgus monkey): 3.6% | IC50 [3]: 4.8 µM | MRT [4]: 23 h | Vd [5]: 0.9 L/kg | Activity (Mus musculus [6]): 5.1% | TDI (Cytochrome P450 3A4): Not Active | concentration at 2 h [7]: 3.7 µM | Activity (Mus musculus [8]): 22.2% | concentration at 2 h [9]: 152 µM | bioavailability [10]: 58% | Papp A→B at 2 h [11]: 34 ×10⁻⁶ cm/s | hepatic extraction ratio at 1 h, 1 µM [12]: 0.33 | concentration at 2 h [13]: 14.8 µM | IC50 (Cytochrome P450 2D6): > 30 µM | inhibition at 11 µM (hERG (KCNH2)): 11% | MRT [14]: 3.1 h

From ChEMBL document CHEMBL3414472, “Synthesis, SAR, and series evolution of novel oxadiazole-containing 5-lipoxygenase activating protein inhibitors: discovery of 2-[4-(3-{(r)-1-[4-(2-amino-pyrimidin-5-yl)-phenyl]-1-cyclopropyl-ethyl}-[1,2,4]oxadiazol-5-yl)-pyrazol-1-yl]-N,N-dimethyl-acetamide (BI 665915)” (J Med Chem, 2015)
